Active and inactive are the calls of the source. The rule behind the calls is not given here.
Legend:
Escherichia coli [1] = experiment: Inhibition of Escherichia coli SecA N-terminal fragment EcN68 assessed as phosphate release at 100 uM by Malachite green assay
Procedure, shortened: (§1)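 ATPase of truncated E. coli SecA N68 (lacks C-terminal regulatory domain), 2.25 µg per reaction, with 2 mM ATP in 50 mM Tris-HCl pH 7.6, 20 mM KCl, 20 mM NH4Cl, 1 mM DTT, 2 mM Mg(OAc)2, 10% DMSO. Run at 40 °C for 20 min, stopped with malachite green then citric acid, 40 min at room temperature, A660 read. Activity remaining expressed as percent of compound-free control. At least triplicate, SEM.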

Escherichia coli [2] = experiment: Inhibition of Escherichia coli SecA N-terminal fragment EcN68 assessed as phosphate release at 30 uM by Malachite green assay; procedure, shortened: as §1
Escherichia coli [3] = experiment: Inhibition of Escherichia coli SecA N-terminal fragment EcN68 assessed as phosphate release at 5 uM by Malachite green assay; procedure, shortened: as §1
[4] = Inhibition of Escherichia coli full length SecA assessed as phosphate release by Malachite green assay
Procedure, shortened: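 Full-length SecA (5 µg) in 50 µL with 2 mM ATP, 50 mM Tris-HCl pH 7.6, 20 mM KCl, 20 mM NH4Cl, 1 mM DTT, 2 mM Mg(OAc)2, 10% DMSO; 40 °C, 40 min. Stopped with malachite green then 34% citric acid; 40 min room temperature, A660. Activity as percent of no-compound controls; at least triplicate.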

[5] = Inhibition of Escherichia coli SecA N-terminal fragment EcN68 assessed as phosphate release by Malachite green assay
Procedure, shortened: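 Truncated SecA lacking the C-terminal regulatory domain (2.25 µg) in 50 µL with 2 mM ATP, 50 mM Tris-HCl pH 7.6, 20 mM KCl, 20 mM NH4Cl, 1 mM DTT, 2 mM Mg(OAc)2, 10% DMSO; 40 °C, 20 min. Stopped with malachite green then 34% citric acid; 40 min room temperature, A660. Percent remaining ATPase versus no-compound controls; at least triplicate.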

Escherichia coli [6] = experiment: Antimicrobial activity against wild type Escherichia coli MC4100 after 10 to 12 hrs; type: functional, organism-based
Procedure, shortened: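 E. coli K-12 wild-type strain MC4100. Log-phase cells (OD600 ~0.5 to 1.0) diluted to OD600 0.05, compounds added from 100% DMSO stocks, final 5% DMSO. Cultured with shaking at 37 °C, 1050 rpm, for 10 to 12 h.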

Escherichia coli [7] = experiment: Antimicrobial activity against permeability mutant Escherichia coli NR698 after 10 to 12 hrs; type: functional, organism-based
Procedure, shortened: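 Outer-membrane-permeable MC4100 imp4213 mutant; log-phase cells (OD600 ~0.5–1.0) diluted to OD600 0.05, compounds added from 100% DMSO stocks, cultures with 5% DMSO final, shaken at 37 °C, 1050 rpm, 10–12 h.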

| Compound | inhibition (Escherichia coli [1]) | inhibition (Escherichia coli [2]) | other results |
| --- | --- | --- | --- |
| Cc1onc(-c2c(Cl)cccc2Cl)c1C(=O)NCc1cccc(Br)c1 | inactive | – | – |
| CC(C)c1ccc(-c2nc(SCc3ccccc3)[nH]c(=O)c2C#N)cc1 | – | Active | – |
| Cc1onc(-c2c(F)cccc2Cl)c1C(=O)Nc1ccc(Sc2ccccc2)nc1Sc1ccccc1 | Active | – | – |
| Cc1onc(-c2c(Cl)cccc2Cl)c1C(=O)N1CCOCC1 | inactive | – | – |
| Clc1ccc2nc(SCc3ccc(CSc4nc5ccc(Cl)cc5s4)cc3)sc2c1 | Active | – | – |
| Cc1onc(-c2c(Cl)cccc2Cl)c1C(=O)NC1CCC(C)CC1 (stereo not drawn) | inactive | – | – |
| Cc1cccc(NC(=O)c2c(-c3c(Cl)cccc3Cl)noc2C)c1 | inactive | – | – |
| Cc1onc(-c2c(Cl)cccc2Cl)c1C(=O)Nc1ccc(F)c(Cl)c1 | inactive | – | – |
| N#Cc1c(-c2cccc3ccccc23)nc(SCc2ccccc2)[nH]c1=O | – | Active | – |
| N#Cc1c(-c2cccc3ccccc23)nc(SCc2ccc(CSC3=NC(=O)C(C#N)C(c4cccc5ccccc45)=N3)cc2)[nH]c1=O (stereo not drawn) | Active | Active | inhibition (Escherichia coli [3]): Active |
| Cc1cc(NC(=O)c2c(-c3c(Cl)cccc3Cl)noc2C)ccc1Br | inactive | – | – |
| N#Cc1c(-c2ccc(Br)cc2)nc(SCc2ccc(CSC3=NC(=O)C(C#N)C(c4ccc(Br)cc4)=N3)cc2)[nH]c1=O (stereo not drawn) | Active | Active | IC50 [4]: 20 µM; inhibition (Escherichia coli [3]): Active; IC50 [5]: 2 µM |
| Cc1onc(-c2c(Cl)cccc2Cl)c1C(=O)Nc1cccc(Cl)c1 | inactive | – | – |
| Cc1onc(-c2c(Cl)cccc2Cl)c1C(=O)Nc1ccccc1F | inactive | – | – |
| c1ccc2oc(SCc3ccc(CSc4nc5ccccc5o4)cc3)nc2c1 | Active | – | – |
| CC(C)c1ccc(C2=NC(SCc3ccc(CSc4nc(-c5ccc(C(C)C)cc5)c(C#N)c(=O)[nH]4)cc3)=NC(=O)C2C#N)cc1 (stereo not drawn) | Active | Active | inhibition (Escherichia coli [3]): Active |
| Cc1onc(-c2c(Cl)cccc2Cl)c1C(=O)N1CCCCC1 | inactive | – | – |
| Cc1ccccc1NC(=O)c1c(-c2c(Cl)cccc2Cl)noc1C | inactive | – | IC50 [4]: 60 µM |

| Compound | inhibition (Escherichia coli [1]) | inhibition (Escherichia coli [2]) | other results |
| --- | --- | --- | --- |
| CCc1ccc(-c2nc(SCc3ccccc3)[nH]c(=O)c2C#N)cc1 | – | Active | – |
| Cc1onc(-c2c(Cl)cccc2Cl)c1C(=O)N1CCSCC1 | inactive | – | – |
| O=[N+]([O-])c1ccc2oc(SCc3ccc(CSc4nc5cc([N+](=O)[O-])ccc5o4)cc3)nc2c1 | Active | – | – |
| Cc1cccc(C2=NC(SCc3ccc(CSc4nc(-c5cccc(C)c5)c(C#N)c(=O)[nH]4)cc3)=NC(=O)C2C#N)c1 (stereo not drawn) | Active | Active | – |
| Cc1onc(-c2c(Cl)cccc2Cl)c1C(=O)NCc1ccccc1Br | inactive | – | – |
| N#Cc1c(-c2ccc(-c3ccccc3)cc2)nc(SCc2ccccc2)[nH]c1=O | – | Active | MIC (Escherichia coli [6]): inactive; MIC (Escherichia coli [7]): Active |
| O=[N+]([O-])c1cccc2oc(SCc3ccc(CSc4nc5c([N+](=O)[O-])cccc5o4)cc3)nc12 | Active | – | – |
| Cc1ccc2oc(SCc3ccc(CSc4nc5cc(C)ccc5o4)cc3)nc2c1 | Active | – | – |
| COc1ccc(C2=NC(SCc3ccc(CSc4nc(-c5ccc(OC)cc5)c(C#N)c(=O)[nH]4)cc3)=NC(=O)C2C#N)cc1 (stereo not drawn) | Active | Active | – |
| N#Cc1c(-c2ccc(-c3ccccc3)cc2)nc(SCc2ccc(CSC3=NC(=O)C(C#N)C(c4ccc(-c5ccccc5)cc4)=N3)cc2)[nH]c1=O (stereo not drawn) | Active | Active | MIC (Escherichia coli [6]): inactive; IC50 [4]: 50 µM; inhibition (Escherichia coli [3]): Active; IC50 [5]: 2 µM |
| Cc1ccc(NC(=O)c2c(-c3c(Cl)cccc3Cl)noc2C)c(C)c1 | inactive | – | – |
| N#Cc1c(-c2ccc(Br)cc2)nc(SCc2ccccc2)[nH]c1=O | – | Active | – |
| Cc1ccc(C2=NC(SCc3ccc(CSc4nc(-c5ccc(C)cc5)c(C#N)c(=O)[nH]4)cc3)=NC(=O)C2C#N)cc1 (stereo not drawn) | Active | Active | inhibition (Escherichia coli [3]): Active |
| N#Cc1c(-c2ccccc2)nc(SCc2ccc(CSC3=NC(=O)C(C#N)C(c4ccccc4)=N3)cc2)[nH]c1=O (stereo not drawn) | Active | Active | – |
| Cc1onc(-c2c(Cl)cccc2Cl)c1C(=O)NC1CCCCC1 | inactive | – | – |
| CCc1ccc(C2=NC(SCc3ccc(CSc4nc(-c5ccc(CC)cc5)c(C#N)c(=O)[nH]4)cc3)=NC(=O)C2C#N)cc1 (stereo not drawn) | Active | Active | inhibition (Escherichia coli [3]): Active |
| Clc1ccc2oc(SCc3ccc(CSc4nc5cc(Cl)ccc5o4)cc3)nc2c1 | Active | – | – |
